According to ChEMBL document CHEMBL4251648, “Synthesis and bioevaluation and doking study of 1H-pyrrolo[2,3-b]pyridine derivatives bearing aromatic hydrazone moiety as c-Met inhibitors” (Eur J Med Chem, 2018):

Tests used:
HepG2 = assay: Antiproliferative activity against human HepG2 cells after 72 hrs by MTT assay; format: functional, cell-based
Method in brief: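 Cells grown in MEM with 10% FBS. About 4×10³ cells per well, pre-incubated 24 h at 37°C in 5% CO₂. Compound added at final concentrations, then 72 h. MTT added at 5 µg/mL final for 4 h at 37°C. Formazan dissolved in DMSO and read at 492 nm against 630 nm reference. Tested three times; IC50 taken as the average of […] determinations.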

PC-3 = assay: Antiproliferative activity against human PC3 cells after 72 hrs by MTT assay; format: functional, cell-based
Method in brief: (§1)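 Cells grown in MEM with 10% FBS. About 4×10³ cells per well, pre-incubated 24 h at 37°C in 5% CO₂. Compound added at final concentrations, then 72 h. MTT added at 5 µg/mL final for 4 h at 37°C. Tested three times; IC50 taken as the average of […] determinations.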

A549 = assay: Antiproliferative activity against human A549 cells after 72 hrs by MTT assay; format: functional, cell-based; method in brief: as §1
MCF7 = assay: Antiproliferative activity against human MCF7 cells after 72 hrs by MTT assay; format: functional, cell-based; method in brief: as §1
[1] = molecular target: Epidermal growth factor receptor (Homo sapiens, UniProt P00533); assay: Inhibition of EGFR (unknown origin)
[2] = molecular target: Vascular endothelial growth factor receptor 2 (Homo sapiens, UniProt P35968); assay: Inhibition of VEGFR2 (unknown origin)
[3] = molecular target: T1, Receptor-type tyrosine-protein kinase FLT3 (Homo sapiens, UniProt P36888); assay: Inhibition of FLT3 (unknown origin)
T1 sequence (P36888 whole entry): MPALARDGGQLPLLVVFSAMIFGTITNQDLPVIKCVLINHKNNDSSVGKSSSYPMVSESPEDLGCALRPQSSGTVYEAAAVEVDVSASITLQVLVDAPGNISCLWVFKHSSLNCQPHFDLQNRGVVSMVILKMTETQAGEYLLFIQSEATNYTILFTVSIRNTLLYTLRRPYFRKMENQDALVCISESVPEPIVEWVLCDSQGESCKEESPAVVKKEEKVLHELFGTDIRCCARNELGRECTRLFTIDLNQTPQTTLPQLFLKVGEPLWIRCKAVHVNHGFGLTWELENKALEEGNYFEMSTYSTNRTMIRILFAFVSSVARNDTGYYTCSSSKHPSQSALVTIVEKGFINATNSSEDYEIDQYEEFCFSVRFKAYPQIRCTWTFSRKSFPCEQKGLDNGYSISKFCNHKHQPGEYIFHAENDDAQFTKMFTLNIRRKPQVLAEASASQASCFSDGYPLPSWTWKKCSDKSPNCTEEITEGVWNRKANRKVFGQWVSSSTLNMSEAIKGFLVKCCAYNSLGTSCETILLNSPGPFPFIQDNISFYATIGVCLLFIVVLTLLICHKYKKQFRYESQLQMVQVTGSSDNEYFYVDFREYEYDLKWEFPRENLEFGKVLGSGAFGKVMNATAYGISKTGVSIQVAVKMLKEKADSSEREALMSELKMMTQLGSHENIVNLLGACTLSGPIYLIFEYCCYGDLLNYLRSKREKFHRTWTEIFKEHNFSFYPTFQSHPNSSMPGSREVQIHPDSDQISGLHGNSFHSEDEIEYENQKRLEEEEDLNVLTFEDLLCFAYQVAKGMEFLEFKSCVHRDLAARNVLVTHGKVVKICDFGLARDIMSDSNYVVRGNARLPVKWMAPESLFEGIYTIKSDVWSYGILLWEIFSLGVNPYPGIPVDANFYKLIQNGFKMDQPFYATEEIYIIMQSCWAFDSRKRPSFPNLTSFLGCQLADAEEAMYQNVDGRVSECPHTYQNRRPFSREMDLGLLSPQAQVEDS

[4] = molecular target: Hepatocyte growth factor receptor (Homo sapiens, UniProt P08581); assay: Inhibition of c-Met (unknown origin) using FAM-labeled peptide substrate after 10 mins by mobility shift assay
[5] = Homo sapiens, PC-3, 72 h, read-out: IC50
[6] = Homo sapiens, HepG2, 72 h, read-out: IC50
[7] = Homo sapiens, A549, 72 h, read-out: IC50
[8] = Homo sapiens, MCF7, 72 h, read-out: IC50

Vascular endothelial growth factor receptor 2, sequence (P35968 whole entry): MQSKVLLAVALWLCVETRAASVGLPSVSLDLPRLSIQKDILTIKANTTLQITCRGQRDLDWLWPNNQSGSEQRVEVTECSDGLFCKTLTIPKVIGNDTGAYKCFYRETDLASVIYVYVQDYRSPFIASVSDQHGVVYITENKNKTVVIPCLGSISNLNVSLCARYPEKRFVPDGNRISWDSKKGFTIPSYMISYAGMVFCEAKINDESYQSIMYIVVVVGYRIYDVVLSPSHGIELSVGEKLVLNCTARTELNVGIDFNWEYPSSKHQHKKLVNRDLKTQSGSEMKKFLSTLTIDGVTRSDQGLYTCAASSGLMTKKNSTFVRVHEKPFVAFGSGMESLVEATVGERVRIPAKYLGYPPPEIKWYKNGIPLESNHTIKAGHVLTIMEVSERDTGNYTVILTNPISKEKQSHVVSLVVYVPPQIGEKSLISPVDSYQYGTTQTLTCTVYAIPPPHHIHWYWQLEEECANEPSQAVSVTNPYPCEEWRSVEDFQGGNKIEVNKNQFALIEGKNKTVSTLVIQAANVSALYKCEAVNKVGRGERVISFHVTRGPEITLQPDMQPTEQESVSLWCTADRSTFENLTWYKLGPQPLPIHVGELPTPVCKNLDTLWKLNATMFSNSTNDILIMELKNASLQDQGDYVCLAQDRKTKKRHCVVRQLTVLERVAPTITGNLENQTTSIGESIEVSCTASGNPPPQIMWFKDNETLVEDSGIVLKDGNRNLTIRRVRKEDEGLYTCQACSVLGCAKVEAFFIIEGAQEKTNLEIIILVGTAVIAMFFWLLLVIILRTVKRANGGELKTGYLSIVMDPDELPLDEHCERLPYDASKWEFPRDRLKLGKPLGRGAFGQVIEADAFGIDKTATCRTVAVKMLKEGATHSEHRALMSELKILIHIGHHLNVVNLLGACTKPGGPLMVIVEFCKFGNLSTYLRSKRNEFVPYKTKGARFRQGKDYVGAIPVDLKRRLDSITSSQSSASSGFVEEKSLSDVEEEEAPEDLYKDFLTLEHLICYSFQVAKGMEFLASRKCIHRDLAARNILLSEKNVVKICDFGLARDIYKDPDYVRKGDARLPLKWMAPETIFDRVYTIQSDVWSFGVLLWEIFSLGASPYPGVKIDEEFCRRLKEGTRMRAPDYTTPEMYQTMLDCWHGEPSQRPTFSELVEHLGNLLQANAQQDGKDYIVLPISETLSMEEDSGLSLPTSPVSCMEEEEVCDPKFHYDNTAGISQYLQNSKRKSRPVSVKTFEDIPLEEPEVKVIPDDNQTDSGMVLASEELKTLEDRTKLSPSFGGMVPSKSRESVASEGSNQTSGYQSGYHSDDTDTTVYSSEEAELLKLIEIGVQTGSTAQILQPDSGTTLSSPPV
Epidermal growth factor receptor, sequence (P00533 whole entry): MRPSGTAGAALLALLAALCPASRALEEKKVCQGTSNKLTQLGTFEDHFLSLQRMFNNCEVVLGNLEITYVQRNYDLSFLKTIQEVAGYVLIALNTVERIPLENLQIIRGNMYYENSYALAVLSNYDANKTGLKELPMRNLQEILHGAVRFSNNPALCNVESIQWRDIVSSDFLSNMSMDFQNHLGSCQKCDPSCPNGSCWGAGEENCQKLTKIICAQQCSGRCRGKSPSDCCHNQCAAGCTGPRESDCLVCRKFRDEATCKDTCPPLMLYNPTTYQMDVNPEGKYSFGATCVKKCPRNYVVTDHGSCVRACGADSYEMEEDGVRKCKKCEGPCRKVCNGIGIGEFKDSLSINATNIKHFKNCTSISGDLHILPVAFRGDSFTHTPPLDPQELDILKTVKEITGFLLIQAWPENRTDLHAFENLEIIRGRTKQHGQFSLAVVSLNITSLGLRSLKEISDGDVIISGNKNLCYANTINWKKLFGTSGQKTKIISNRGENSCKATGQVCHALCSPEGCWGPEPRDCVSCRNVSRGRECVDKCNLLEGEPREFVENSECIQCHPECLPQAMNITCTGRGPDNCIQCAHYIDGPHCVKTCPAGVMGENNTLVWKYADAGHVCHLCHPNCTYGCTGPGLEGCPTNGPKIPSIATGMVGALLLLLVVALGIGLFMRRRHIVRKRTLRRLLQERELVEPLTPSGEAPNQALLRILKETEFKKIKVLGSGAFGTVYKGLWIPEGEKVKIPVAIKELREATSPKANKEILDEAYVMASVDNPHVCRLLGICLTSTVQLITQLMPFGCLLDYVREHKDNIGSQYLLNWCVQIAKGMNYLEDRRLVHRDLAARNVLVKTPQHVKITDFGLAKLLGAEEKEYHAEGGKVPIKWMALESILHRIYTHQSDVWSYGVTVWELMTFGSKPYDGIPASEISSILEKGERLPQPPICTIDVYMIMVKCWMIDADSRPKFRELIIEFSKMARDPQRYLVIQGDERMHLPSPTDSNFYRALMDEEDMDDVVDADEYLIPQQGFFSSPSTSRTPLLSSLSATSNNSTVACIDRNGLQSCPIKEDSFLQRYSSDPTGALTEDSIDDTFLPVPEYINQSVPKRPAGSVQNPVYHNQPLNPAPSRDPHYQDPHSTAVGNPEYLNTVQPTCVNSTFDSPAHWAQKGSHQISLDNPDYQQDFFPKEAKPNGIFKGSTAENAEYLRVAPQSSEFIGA
Hepatocyte growth factor receptor, sequence (P08581 whole entry): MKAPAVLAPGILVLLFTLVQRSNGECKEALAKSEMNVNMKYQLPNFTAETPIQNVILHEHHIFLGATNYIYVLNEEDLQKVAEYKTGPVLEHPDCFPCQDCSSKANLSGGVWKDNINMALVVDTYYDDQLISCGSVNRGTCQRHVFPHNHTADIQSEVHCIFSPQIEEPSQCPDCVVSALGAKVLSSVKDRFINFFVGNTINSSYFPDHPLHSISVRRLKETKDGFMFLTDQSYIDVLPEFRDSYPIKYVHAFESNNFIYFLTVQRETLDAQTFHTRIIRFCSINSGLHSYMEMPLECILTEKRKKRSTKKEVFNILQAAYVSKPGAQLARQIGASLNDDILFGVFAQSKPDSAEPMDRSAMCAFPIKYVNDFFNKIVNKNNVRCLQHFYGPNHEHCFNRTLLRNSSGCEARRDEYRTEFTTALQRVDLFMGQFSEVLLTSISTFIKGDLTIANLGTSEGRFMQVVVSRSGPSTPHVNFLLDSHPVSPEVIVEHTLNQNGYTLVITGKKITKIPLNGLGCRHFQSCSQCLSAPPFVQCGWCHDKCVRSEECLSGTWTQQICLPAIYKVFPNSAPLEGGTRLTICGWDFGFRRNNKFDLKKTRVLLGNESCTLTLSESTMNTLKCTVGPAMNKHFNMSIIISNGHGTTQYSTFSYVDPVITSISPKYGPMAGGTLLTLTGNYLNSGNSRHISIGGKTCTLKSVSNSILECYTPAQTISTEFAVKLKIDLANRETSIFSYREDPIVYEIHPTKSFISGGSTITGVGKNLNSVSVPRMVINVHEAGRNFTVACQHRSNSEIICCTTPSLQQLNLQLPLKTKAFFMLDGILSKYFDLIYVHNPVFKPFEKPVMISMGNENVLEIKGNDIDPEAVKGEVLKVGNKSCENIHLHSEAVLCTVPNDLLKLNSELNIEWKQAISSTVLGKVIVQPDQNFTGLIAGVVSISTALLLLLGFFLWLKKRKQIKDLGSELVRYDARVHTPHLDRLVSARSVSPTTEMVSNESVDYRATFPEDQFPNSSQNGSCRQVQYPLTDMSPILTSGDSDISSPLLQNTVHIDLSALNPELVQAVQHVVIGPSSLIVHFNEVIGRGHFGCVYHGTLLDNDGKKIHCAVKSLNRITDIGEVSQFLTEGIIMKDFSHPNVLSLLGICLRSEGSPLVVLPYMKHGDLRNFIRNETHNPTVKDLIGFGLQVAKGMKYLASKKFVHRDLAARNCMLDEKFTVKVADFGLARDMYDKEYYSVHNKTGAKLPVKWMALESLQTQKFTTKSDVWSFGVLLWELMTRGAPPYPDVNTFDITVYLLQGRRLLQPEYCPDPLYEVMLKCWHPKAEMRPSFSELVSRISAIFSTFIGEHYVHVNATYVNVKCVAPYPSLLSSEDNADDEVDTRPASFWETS

Structure (SMILES) | IC50 (PC-3; [5]) | IC50 (HepG2; [6]) | IC50 (A549; [7]) | IC50 (MCF7; [8]) | other results
CN(C)CCn1cccc1/C=N/NC(=O)Nc1ccc(Oc2ccnc3[nH]ccc23)cc1 | 3.93 µM |  |  |  | IC50 (HepG2; hepg2): Not Active; IC50 (A549; a549): Not Active
N#Cc1ccc(/C=N/NC(=O)Nc2ccc(Oc3ccnc4[nH]ccc34)c(F)c2)cc1 | 9.03 µM | 0.85 µM | 1.36 µM |  | IC50 (MCF7; mcf7): Not Active
O=C(N/N=C/c1ccccc1)Nc1ccc(Oc2ccnc3[nH]ccc23)cc1 | 10.2 µM | 0.75 µM | 17.2 µM | 1.51 µM | 
O=C(N/N=C/c1ccc(O)cc1O)Nc1ccc(Oc2ccnc3[nH]ccc23)c(F)c1 | 13 µM | 4.55 µM | 5.84 µM | 48 µM | 
O=C(N/N=C/c1ccc(F)cc1Cl)Nc1ccc(Oc2ccnc3[nH]ccc23)c(F)c1 | 0.003 µM | 1.11 µM | 0.01 µM | 7.61 µM | 
O=C(N/N=C/c1cccn1CCCN1CCOCC1)Nc1ccc(Oc2ccnc3[nH]ccc23)cc1 | 14.7 µM | 1.69 µM | 2.24 µM |  | IC50 (MCF7; mcf7): Not Active
CCN(CC)CCn1cccc1/C=N/NC(=O)Nc1ccc(Oc2ccnc3[nH]ccc23)cc1 | 1.37 µM | 5.88 µM | 3.57 µM |  | 
O=C(N/N=C/c1ccccc1)Nc1ccc(Oc2ccnc3[nH]ccc23)c(F)c1 | 7.94 µM | 0.64 µM | 2.5 µM | 2.38 µM | 
COc1ccc(/C=N/NC(=O)Nc2ccc(Oc3ccnc4[nH]ccc34)c(F)c2)cc1 | 6.73 µM | 1.77 µM | 3.98 µM | 5.75 µM | 
CCN(CC)CCCn1cccc1/C=N/NC(=O)Nc1ccc(Oc2ccnc3[nH]ccc23)c(F)c1 | 2.95 µM | 2.14 µM | 1.21 µM | 3.39 µM | 
O=C(N/N=C/c1ccc(F)cc1)Nc1ccc(Oc2ccnc3[nH]ccc23)cc1 | 7.49 µM | 3.43 µM | 1.43 µM | 3.72 µM | 
O=C(N/N=C/c1cccn1CCCN1CCCCC1)Nc1ccc(Oc2ccnc3[nH]ccc23)cc1 | 3.58 µM | 3.69 µM | 1.56 µM | 4.69 µM | 
O=C(N/N=C/c1cccn1CCN1CCOCC1)Nc1ccc(Oc2ccnc3[nH]ccc23)c(F)c1 | 2.45 µM | 11.9 µM | 3.41 µM |  | 
O=C(N/N=C/c1ccc(O)c(Br)c1)Nc1ccc(Oc2ccnc3[nH]ccc23)c(F)c1 | 28.6 µM | 1.36 µM | 9.25 µM | 8.23 µM | 
O=C(N/N=C/c1cccc(Cl)c1Cl)Nc1ccc(Oc2ccnc3[nH]ccc23)cc1 |  |  |  |  | IC50 (HepG2; hepg2): Not Active; IC50 (MCF7; mcf7): Not Active; IC50 (PC-3; pc-3): Not Active; IC50 (A549; a549): Not Active
O=C(N/N=C/c1ccc(Cl)c(Cl)c1)Nc1ccc(Oc2ccnc3[nH]ccc23)c(F)c1 | 14.1 µM | 3.7 µM | 2.65 µM | 0.998 µM | 
O=C(N/N=C/c1cc(Br)c(O)c(Br)c1)Nc1ccc(Oc2ccnc3[nH]ccc23)c(F)c1 |  | 6.52 µM | 16.2 µM |  | IC50 (MCF7; mcf7): Not Active; IC50 (PC-3; pc-3): Not Active
O=C(N/N=C/c1cccc(Cl)c1Cl)Nc1ccc(Oc2ccnc3[nH]ccc23)c(F)c1 |  |  |  |  | IC50 (HepG2; hepg2): Not Active; IC50 (MCF7; mcf7): Not Active; IC50 (PC-3; pc-3): Not Active; IC50 (A549; a549): Not Active
O=C(N/N=C/c1ccc(F)cc1)Nc1ccc(Oc2ccnc3[nH]ccc23)c(F)c1 | 2.33 µM | 3.88 µM | 0.68 µM | 0.8 µM | 
CC(C)(C)c1cc(/C=N/NC(=O)Nc2ccc(Oc3ccnc4[nH]ccc34)c(F)c2)cc(C(C)(C)C)c1O | 10.4 µM | 7.22 µM | 13.6 µM | 0.84 µM | 

Structure (SMILES) | IC50 (PC-3; [5]) | IC50 (HepG2; [6]) | IC50 (A549; [7]) | IC50 (MCF7; [8]) | other results
CN(C)CCn1cccc1/C=N/NC(=O)Nc1ccc(Oc2ccnc3[nH]ccc23)c(F)c1 | 1.6 µM | 8.98 µM |  |  | IC50 (A549; a549): Not Active
CN1CCN(CCCn2cccc2/C=N/NC(=O)Nc2ccc(Oc3ccnc4[nH]ccc34)cc2)CC1 | 3.74 µM | 2.76 µM | 1.64 µM | 4.28 µM | 
O=C(N/N=C/c1ccc(O)cc1)Nc1ccc(Oc2ccnc3[nH]ccc23)cc1 | 4.92 µM | 32.2 µM | 1.91 µM | 5.8 µM | 
O=C(N/N=C/c1cccc([N+](=O)[O-])c1)Nc1ccc(Oc2ccnc3[nH]ccc23)c(F)c1 | 5.14 µM | 5.18 µM | 3.64 µM |  | IC50 (MCF7; mcf7): Not Active
O=C(N/N=C/c1cccn1CCCN1CCCC1)Nc1ccc(Oc2ccnc3[nH]ccc23)cc1 | 4.29 µM | 1.42 µM | 1.3 µM | 4.53 µM | IC50 [1]: 45 µM; IC50 [2]: 14.4 µM; IC50 [3]: 3.8 µM; IC50 [4]: 0.907 µM
O=C(N/N=C/c1ccc(O)cc1)Nc1ccc(Oc2ccnc3[nH]ccc23)c(F)c1 | 2.78 µM | 1.95 µM | 3.76 µM |  | IC50 (MCF7; mcf7): Not Active
COc1ccc(/C=N/NC(=O)Nc2ccc(Oc3ccnc4[nH]ccc34)cc2)cc1 |  | 9.74 µM | 4.3 µM |  | IC50 (MCF7; mcf7): Not Active; IC50 (PC-3; pc-3): Not Active
O=C(N/N=C/c1cccn1CCN1CCOCC1)Nc1ccc(Oc2ccnc3[nH]ccc23)cc1 | 1.65 µM | 9.94 µM | 3.88 µM |  | 
COc1ccc(/C=N/NC(=O)Nc2ccc(Oc3ccnc4[nH]ccc34)c(F)c2)c(OC)c1OC | 8.97 µM | 2.99 µM | 1.45 µM | 0.134 µM | 
O=C(N/N=C/c1ccc(Br)cc1)Nc1ccc(Oc2ccnc3[nH]ccc23)cc1 |  | 1 µM | 0.64 µM |  | IC50 (MCF7; mcf7): Not Active; IC50 (PC-3; pc-3): Not Active
CN(C)CCCn1cccc1/C=N/NC(=O)Nc1ccc(Oc2ccnc3[nH]ccc23)cc1 | 5.15 µM | 4.19 µM | 2.66 µM | 9.14 µM | 
COc1ccc(/C=N/NC(=O)Nc2ccc(Oc3ccnc4[nH]ccc34)cc2)c(OC)c1OC | 27.6 µM | 2.96 µM | 3.34 µM |  | IC50 (MCF7; mcf7): Not Active
O=C(N/N=C/c1cccn1CCCN1CCCCC1)Nc1ccc(Oc2ccnc3[nH]ccc23)c(F)c1 | 2.84 µM | 2.84 µM | 2.85 µM | 4.84 µM | 
O=C(N/N=C/c1ccc(O)cc1Br)Nc1ccc(Oc2ccnc3[nH]ccc23)cc1 |  |  | 5.08 µM |  | IC50 (MCF7; mcf7): Not Active; IC50 (PC-3; pc-3): Not Active
O=C(N/N=C/c1ccc([N+](=O)[O-])cc1)Nc1ccc(Oc2ccnc3[nH]ccc23)cc1 | 28.1 µM | 4.62 µM | 2.1 µM | 15.6 µM | 
O=C(N/N=C/c1cccn1CCCN1CCCC1)Nc1ccc(Oc2ccnc3[nH]ccc23)c(F)c1 | 3.58 µM | 3.5 µM | 2.01 µM | 4.58 µM | 
O=C(N/N=C/c1ccc([N+](=O)[O-])cc1)Nc1ccc(Oc2ccnc3[nH]ccc23)c(F)c1 | 0.15 µM | 3.03 µM | 0.02 µM | 4 µM | 
COc1cc(/C=N/NC(=O)Nc2ccc(Oc3ccnc4[nH]ccc34)c(F)c2)cc(OC)c1OC |  |  | 34.1 µM | 21.9 µM | IC50 (HepG2; hepg2): Not Active; IC50 (PC-3; pc-3): Not Active
CN1CCN(CCCn2cccc2/C=N/NC(=O)Nc2ccc(Oc3ccnc4[nH]ccc34)c(F)c2)CC1 | 2.19 µM | 2.74 µM | 2.2 µM | 3.74 µM | 
O=C(N/N=C/c1cccc(Br)c1)Nc1ccc(Oc2ccnc3[nH]ccc23)c(F)c1 | 4.02 µM | 0.66 µM | 2.22 µM | 0.049 µM | 
